Consider nine compounds from ChEMBL document CHEMBL1124366, “Synthesis and biological properties of N63-carboxamides of teicoplanin antibiotics. Structure-activity relationships” (J Med Chem, 1989).

Structures are written as SMILES. In brackets after ≈: the same amount, converted by molar mass.

Format in all cases: functional
In assay [1] the test system is Streptococcus pyogenes. Briefly: In vivo effective dose given perorally to mice infected with Streptococcus pyogenes C 203. The conditions noted are these: po. In short, it runs like this: (§1)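 Mice (five per treatment group, five groups) infected intraperitoneally with about 10⁵ cells of Strep. pyogenes C 203, about 100× the LD50. ED50 (mg/kg) was calculated from the percentage of mice surviving at each dose on day 7.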

Assay [2] deals with Streptococcus pyogenes. As to the kind of experiment: Subcutaneously administration into mice infected with Streptococcus pyogenes C 203. The note with it: sc. In short, it runs like this: as §1
Assay [3] relates to Staphylococcus epidermidis. Briefly: In vitro minimum inhibitory concentration against Staphylococcus epidermis ATCC 12228.
For another assay, the system named is Staphylococcus aureus. As to the kind of experiment: In vitro minimum inhibitory concentration against Staphylococcus aureus Tour.
For the next assay, the system named is Streptococcus pneumoniae. Briefly: In vitro minimum inhibitory concentration against Streptococcus pneumoniae UC41.
In assay [4] the test system is Streptococcus pyogenes. Briefly: In vitro minimum inhibitory concentration against Streptococcus pyogenes C 203.
The next assay has as its system Enterococcus faecalis. Briefly: In vitro minimum inhibitory concentration against Streptococcus faecalis ATCC 7080.
For assay [5], the system named is Staphylococcus haemolyticus. Briefly: In vitro minimum inhibitory concentration against Staphylococcus hemolyticus 602 cell line. The conditions noted are these: strain 602.
The next assay concerns Escherichia coli. As to the kind of experiment: In vitro minimum inhibitory concentration against Escherichia coli SKF 12140.
The next assay concerns Proteus vulgaris. Briefly: In vitro minimum inhibitory concentration against Proteus vulgaris X 19 ATCC 881.

What is called ED50 is the midpoint of the dose-response relation. Read a high ED50 as a need for a large dose. With `CCCCN(CCCC)CCCNC(=O)[C@H]1NC(=O)[C@H]2NC(=O)[C@H](NC(=O)[C@@H]3NC(=O)[C@H]4NC(=O)[C@@H](Cc5ccc(c(Cl)c5)Oc5cc3cc(c5O[C@@H]3O[C@@H](CO)[C@@H](O)[C@H](O)[C@@H]3NC(=O)CCCCCCC(C)C)Oc3ccc(cc3Cl)[C@H]2O[C@@H]2O[C@@H](CO)[C@@H](O)[C@H](O)[C@@H]2NC(C)=O)NC(=O)[C@H](N)c2ccc(O)c(c2)Oc2cc(O)cc4c2)c2ccc(O)c(c2)-c2c(O[C@H]3O[C@H](CO)[C@@H](O)[C@@H](O)[C@@H]3O)cc(O)cc21`, the ED50 in the assay with Streptococcus pyogenes [1] came to 300 mg/kg; with Streptococcus pyogenes [2], 0.1 mg/kg. Further, the MIC in assay [3] is 0.06 µg/mL (≈ 0.0293 µM); against Staphylococcus aureus, 0.25 µg/mL (≈ 0.122 µM); in the assay with Streptococcus pneumoniae it was 0.06 µg/mL (≈ 0.0293 µM); in the assay on Streptococcus pyogenes [4], 0.06 µg/mL (≈ 0.0293 µM); against Enterococcus faecalis, 0.12 µg/mL (≈ 0.0586 µM).

Take `CC(=O)N[C@@H]1[C@H](O[C@@H]2c3ccc(c(Cl)c3)Oc3cc4cc(c3O[C@@H]3O[C@@H](CO)[C@@H](O)[C@H](O)[C@@H]3NC(=O)CCCCCCC(C)C)Oc3ccc(cc3Cl)C[C@H]3NC(=O)[C@H](N)c5ccc(O)c(c5)Oc5cc(O)cc(c5)[C@H](NC3=O)C(=O)N[C@H]4C(=O)N[C@H]3C(=O)N[C@@H]2C(=O)N[C@H](C(=O)N(C)C)c2cc(O)cc(O[C@H]4O[C@H](CO)[C@@H](O)[C@@H](O)[C@@H]4O)c2-c2cc3ccc2O)O[C@@H](CO)[C@@H](O)[C@@H]1O`: the values for the ED50 in the assay with Streptococcus pyogenes [1] and in the assay on Streptococcus pyogenes [2] were 139 mg/kg and 0.08 mg/kg, respectively. Besides, the MIC in assay [3] came out at 0.25 µg/mL (≈ 0.131 µM); against Staphylococcus aureus, 0.12 µg/mL (≈ 0.0629 µM); against Streptococcus pneumoniae, 0.06 µg/mL (≈ 0.0315 µM); in the assay on Streptococcus pyogenes [4], 0.06 µg/mL (≈ 0.0315 µM); in the assay on Enterococcus faecalis, 0.12 µg/mL (≈ 0.0629 µM).

For the compound `CC(=O)N[C@@H]1[C@H](O[C@@H]2c3ccc(c(Cl)c3)Oc3cc4cc(c3O[C@@H]3O[C@@H](CO)[C@@H](O)[C@H](O)[C@@H]3NC(=O)CCCCCCC(C)C)Oc3ccc(cc3Cl)C[C@H]3NC(=O)[C@H](N)c5ccc(O)c(c5)Oc5cc(O)cc(c5)[C@H](NC3=O)C(=O)N[C@H]4C(=O)N[C@H]3C(=O)N[C@@H]2C(=O)N[C@H](C(=O)NCCN2CCOCC2)c2cc(O)cc(O[C@H]4O[C@H](CO)[C@@H](O)[C@@H](O)[C@@H]4O)c2-c2cc3ccc2O)O[C@@H](CO)[C@@H](O)[C@@H]1O`, the ED50 with Streptococcus pyogenes [1] is 300 mg/kg; in the assay with Streptococcus pyogenes [2] it was 0.08 mg/kg. The MIC in assay [3] amounted to 0.12 µg/mL (≈ 0.0602 µM); against Staphylococcus aureus, 0.12 µg/mL (≈ 0.0602 µM); in the assay on Streptococcus pneumoniae it was 0.12 µg/mL (≈ 0.0602 µM); with Streptococcus pyogenes [4], 0.06 µg/mL (≈ 0.0301 µM); against Enterococcus faecalis it was 0.12 µg/mL (≈ 0.0602 µM).

As for `CC(=O)N[C@@H]1[C@H](O[C@@H]2c3ccc(c(Cl)c3)Oc3cc4cc(c3O[C@@H]3O[C@@H](CO)[C@@H](O)[C@H](O)[C@@H]3NC(=O)CCCCCCC(C)C)Oc3ccc(cc3Cl)C[C@H]3NC(=O)[C@H](N)c5ccc(O)c(c5)Oc5cc(O)cc(c5)[C@H](NC3=O)C(=O)N[C@H]4C(=O)N[C@H]3C(=O)N[C@@H]2C(=O)N[C@H](C(=O)NC2CN4CCC2CC4)c2cc(O)cc(O[C@H]4O[C@H](CO)[C@@H](O)[C@@H](O)[C@@H]4O)c2-c2cc3ccc2O)O[C@@H](CO)[C@@H](O)[C@@H]1O` (stereo partly specified), the ED50 in the assay on Streptococcus pyogenes [1] came to 173 mg/kg; with Streptococcus pyogenes [2], 0.07 mg/kg. Moreover, the MIC in [3] was 0.12 µg/mL (≈ 0.0604 µM); with Staphylococcus aureus it was 0.12 µg/mL (≈ 0.0604 µM); with Streptococcus pneumoniae it was 0.06 µg/mL (≈ 0.0302 µM); against Streptococcus pyogenes [4], 0.06 µg/mL (≈ 0.0302 µM); in the assay on Enterococcus faecalis, 0.12 µg/mL (≈ 0.0604 µM).

As to `CCCCC/C=C/CCC(=O)N[C@@H]1[C@H](Oc2c3cc4cc2Oc2ccc(cc2Cl)[C@@H](O[C@@H]2O[C@@H](CO)[C@@H](O)[C@H](O)[C@@H]2NC(C)=O)[C@@H]2NC(=O)[C@H](NC(=O)[C@@H]4NC(=O)[C@H]4NC(=O)[C@@H](Cc5ccc(c(Cl)c5)O3)NC(=O)[C@H](N)c3ccc(O)c(c3)Oc3cc(O)cc4c3)c3ccc(O)c(c3)-c3c(O[C@H]4O[C@H](CO)[C@@H](O)[C@@H](O)[C@@H]4O)cc(O)cc3[C@@H](C(=O)NC(CCC(=O)O)C(=O)O)NC2=O)O[C@@H](CO)[C@@H](O)[C@@H]1O` (stereo partly specified), the MIC in assay [3] was 0.12 µg/mL (≈ 0.0598 µM); in [5], 4 µg/mL (≈ 1.99 µM); against Staphylococcus aureus it was 0.5 µg/mL (≈ 0.249 µM); against Streptococcus pneumoniae, 0.12 µg/mL (≈ 0.0598 µM); with Streptococcus pyogenes [4], 0.06 µg/mL (≈ 0.0299 µM); in the assay on Enterococcus faecalis it was 0.25 µg/mL (≈ 0.125 µM).

Consider `CC(=O)NC1C(O[C@@H]2c3ccc(c(Cl)c3)Oc3cc4cc(c3O)Oc3ccc(cc3Cl)C[C@H]3NC(=O)[C@H](N)c5ccc(O)c(c5)Oc5cc(O)cc(c5)[C@H](NC3=O)C(=O)N[C@H]4C(=O)N[C@H]3C(=O)N[C@@H]2C(=O)N[C@H](C(=O)NCCN2CCCC2)c2cc(O)cc(O)c2-c2cc3ccc2O)OC(CO)C(O)C1O` (stereo partly specified), for which the MIC against Escherichia coli was determined as 128 µg/mL (≈ 85.4 µM); in [3], 0.06 µg/mL (≈ 0.04 µM); in the assay on Staphylococcus aureus it was 0.12 µg/mL (≈ 0.0801 µM); against Streptococcus pneumoniae, 0.25 µg/mL (≈ 0.167 µM); with Streptococcus pyogenes [4], 0.25 µg/mL (≈ 0.167 µM); against Enterococcus faecalis, 0.5 µg/mL (≈ 0.334 µM). Moreover, in the assay on Proteus vulgaris, the MIC is greater than 128 µg/mL. The compound also returned an ED50 in the assay with Streptococcus pyogenes [2] of 2.2 mg/kg.

As to `CCN(CC)CCCNC(=O)[C@H]1NC(=O)[C@H]2NC(=O)[C@H](NC(=O)[C@@H]3NC(=O)[C@H]4NC(=O)[C@@H](Cc5ccc(c(Cl)c5)Oc5cc3cc(c5O)Oc3ccc(cc3Cl)[C@H]2O[C@@H]2O[C@@H](CO)[C@@H](O)[C@H](O)[C@@H]2NC(C)=O)NC(=O)[C@H](N)c2ccc(O)c(c2)Oc2cc(O)cc4c2)c2ccc(O)c(c2)-c2c(O)cc(O)cc21`, the MIC turned out to be 64 µg/mL (≈ 42.3 µM) against Escherichia coli; 0.06 µg/mL (≈ 0.0396 µM) in [3]; 0.12 µg/mL (≈ 0.0792 µM) in the assay with Staphylococcus aureus; 0.5 µg/mL (≈ 0.33 µM) against Streptococcus pneumoniae; 0.12 µg/mL (≈ 0.0792 µM) against Streptococcus pyogenes [4]; 0.25 µg/mL (≈ 0.165 µM) in the assay on Enterococcus faecalis. In addition, the MIC against Proteus vulgaris is 128 µg/mL (≈ 84.5 µM). The compound also showed an ED50 with Streptococcus pyogenes [2] of 0.95 mg/kg.

Take `COC(=O)CNC(=O)[C@H]1NC(=O)[C@H]2NC(=O)[C@H](NC(=O)[C@@H]3NC(=O)[C@H]4NC(=O)[C@@H](Cc5ccc(c(Cl)c5)Oc5cc3cc(c5O)Oc3ccc(cc3Cl)[C@H]2O[C@@H]2O[C@@H](CO)[C@@H](O)[C@H](O)[C@@H]2NC(C)=O)NC(=O)[C@H](N)c2ccc(O)c(c2)Oc2cc(O)cc4c2)c2ccc(O)c(c2)-c2c(O)cc(O)cc21`: the MIC in the assay on Escherichia coli was greater than 128 µg/mL; in assay [3], 0.06 µg/mL (≈ 0.0407 µM); with Staphylococcus aureus, 0.25 µg/mL (≈ 0.17 µM); with Streptococcus pneumoniae, 2 µg/mL (≈ 1.36 µM); in the assay with Streptococcus pyogenes [4] it was 0.25 µg/mL (≈ 0.17 µM); with Enterococcus faecalis, 0.5 µg/mL (≈ 0.339 µM). Besides, the MIC with Proteus vulgaris is greater than 128 µg/mL. In the assay on Streptococcus pyogenes [2], the ED50 was determined as 7 mg/kg.

Regarding `CCOC(=O)CNC(=O)[C@H]1NC(=O)[C@H]2NC(=O)[C@H](NC(=O)[C@@H]3NC(=O)[C@H]4NC(=O)[C@@H](Cc5ccc(c(Cl)c5)Oc5cc3cc(c5O)Oc3ccc(cc3Cl)[C@H]2O[C@@H]2O[C@@H](CO)[C@@H](O)[C@H](O)[C@@H]2NC(C)=O)NC(=O)[C@H](N)c2ccc(O)c(c2)Oc2cc(O)cc4c2)c2ccc(O)c(c2)-c2c(O)cc(O)cc21`, the MIC with Escherichia coli came out at 128 µg/mL (≈ 86.1 µM); in assay [3], 0.12 µg/mL (≈ 0.0807 µM); in the assay on Staphylococcus aureus, 0.5 µg/mL (≈ 0.336 µM); in the assay with Streptococcus pneumoniae it was 1 µg/mL (≈ 0.672 µM); against Streptococcus pyogenes [4], 0.25 µg/mL (≈ 0.168 µM); with Enterococcus faecalis, 1 µg/mL (≈ 0.672 µM). Besides, the MIC in the assay with Proteus vulgaris was greater than 128 µg/mL. In the assay with Streptococcus pyogenes [2], this compound registered an ED50 of 5 mg/kg.
